GPR7 antagonist = human neuropeptides B/W receptor 1 antagonism | P48145 | GPR7-expressing cells, fluorescence antagonist assay | inhibition, % at 4.4 µM | actives 1.1% (n = 290,000) | AID 1861; in the data active = inhibition above about 16%, passing the limit was not always enough;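 note: cells stimulated with the agonist NPW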
OX1R antag-1 = OX1R (human) antagonism | actives 1.8% (n = 330,000) | OX1R-expressing cells, FRET antagonist read-out | inhibition, % at 6.6 µM | AID 485270 | O43613; in the data active = inhibition mostly above about 38%, no sharp cut-off; inactive = mostly below about 40%
Target sequence (O43613 whole entry, looked up): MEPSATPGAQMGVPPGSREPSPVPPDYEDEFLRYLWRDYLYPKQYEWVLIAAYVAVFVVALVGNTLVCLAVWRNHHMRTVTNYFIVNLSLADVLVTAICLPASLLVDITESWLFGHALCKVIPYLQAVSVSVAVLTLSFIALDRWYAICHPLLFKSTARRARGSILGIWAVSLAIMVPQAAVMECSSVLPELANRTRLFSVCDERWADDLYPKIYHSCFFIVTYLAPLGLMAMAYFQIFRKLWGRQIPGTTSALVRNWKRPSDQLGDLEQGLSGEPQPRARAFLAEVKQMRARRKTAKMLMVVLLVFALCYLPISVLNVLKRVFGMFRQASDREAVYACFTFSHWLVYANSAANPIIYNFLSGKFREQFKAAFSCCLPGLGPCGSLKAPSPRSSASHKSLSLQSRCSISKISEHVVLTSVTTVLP
OX1R antag-2 = antagonists of human orexin 1 receptor; CHO/OX1R cells, Fluo-8 calcium fluorescence, orexin A; inhibition, % at 5 µM; actives 0.43% (n = 330,000); AID 434989;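 active = inhibition above its plate's threshold, mean inhibition of all tested compounds on the plate plus 3 SD, cut at about 37% in these data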
CHO parental Ca = signal in parental CHO cells, OX1R antagonist counter-screen; parental CHO-K1, ATP-induced calcium, Fluo-8 fluorescence; inhibition, % at 5.6 µM; actives 0.63% (n = 330,000); AID 463079;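 active = inhibition above that plate's mean sample inhibition plus 3 SD, cut at about 26% in these data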
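Material: parental CHO cells / Compound: single nominal dose of 5.6 µM per compound / Signal: Fluo-8 fluorescence / Replicates: singlicate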
PGE2 EP2 inh = inhibitors of human EP2 prostaglandin E2 receptor | actives 0.52% (n = 260,000) | inhibition, % at 25 µM | C6 glioma cells expressing human EP2, cAMP TR-FRET; cells stimulated with saturating PGE2 | P43116 | AID 1422;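 active = percent inhibition above 40 after rounding to a whole number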;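 note: rat C6 glioma host cells with rolipram phosphodiesterase inhibitor present; the protocol text gives 20 µM as final concentration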
EP2 modulator = modulates human prostaglandin E2 receptor EP2 signaling | P43116 | AID 940 | EP2-expressing cells, cAMP HTRF FRET, PGE2 co-stimulation | actives 0.83% (n = 260,000) | induction, % at 25 µM;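 active = compounds whose cAMP rise, as percent of the full-agonist control response, exceeds 60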;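 note: rat C6 glioma line stably carrying human EP2 under a CMV promoter; the protocol text gives 20 µM as final concentration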
Numbers stand for hits; n = inactive; x = no result given. The list is not random: actives were taken first. Their share in the collection is about 3.7%.

SMILES	GPR7 antagonist	OX1R antag-1	OX1R antag-2	CHO parental Ca	PGE2 EP2 inh	EP2 modulator
O=C(NCC1CCCO1)C1CCCN(S(=O)(=O)c2cccc3nsnc23)C1 (centres undefined)	n	55	n	n	n	n
COCc1cc(=O)[nH]c(-c2ccccc2OC(F)(F)F)n1	n	n	n	n	n	n
Cc1nc2cc(-c3sccc3-n3cccc3)nn2c(C)c1C	n	52.1	n	n	x	n
O=C(C1=C(O)C(=O)N(c2nccs2)C1c1ccccc1)c1cc2ccccc2o1 (centres undefined)	n	n	52	n	n	n
Cc1ccc([N+](=O)[O-])cc1S(=O)(=O)Nc1ccc(C(=O)NCc2ccccn2)cc1	x	n	n	n	x	x
COCCCN1C(=O)c2ccc(C(=O)NCc3ccco3)cc2C1=O	n	42.5	n	n	n	n
Cc1ncc([N+](=O)[O-])n1CC(=O)Nc1ccc(Br)cc1	n	n	n	n	x	x
O=C1Nc2ccc3sc4ccccc4c3c2C1=O	n	65	n	n	n	n
O=C(/C=C/c1cccc(C(F)(F)F)c1)Nc1cccc(C(F)(F)F)c1	n	36	n	n	n	n
O=C(O)/C(=C\c1ccccc1)c1ccccc1	n	n	n	n	n	n
COc1ccc(Cn2nnnc2C(C(C)C)N2CCC(C(N)=O)CC2)cc1 (centres undefined)	x	x	x	x	n	n
N#CC(C#N)=C(Nc1ccc(F)cc1)SCc1cccc(F)c1	n	71	n	n	n	n
Clc1cccc(NC2=NCCC2)c1	n	n	n	n	n	n
CCN(CC)C(=O)CSc1nc2c(sc(=S)n2CC)c(=O)n1-c1ccccc1	n	n	n	n	n	n
Cc1cccc(OCC(=O)NC(C)C(=O)N/N=C/c2c(OCc3ccccc3)ccc3ccccc23)c1 (centres undefined)	n	43.2	n	n	n	n
COc1ccc(/C=C2\SC(=S)N(c3cccnc3)C2=O)cc1	n	n	n	n	n	n
CCOC(=O)c1c(C)nc(C)c(C(=O)OCC)c1-c1ccc(O)c(OC)c1	n	n	n	n	n	n
Fc1ccccc1/C=N/Nc1ccc(Cl)nn1	n	n	n	n	x	x
CCCOc1ccccc1C1NC(=O)NC(C)=C1C(=O)OCCOC (centres undefined)	n	n	n	n	n	n
CCc1cc2ccc(OC)cc2nc1SCC(=O)Nc1c(C)cccc1C	x	x	x	x	n	64
CCOC(=O)c1cnc2c(c(C)nn2CC)c1NC1CC1	n	n	n	n	n	n
Nc1c(C(=O)Nc2nccs2)sc2nc(-c3cccs3)cc(C(F)(F)F)c12	n	n	47.1	41.6	x	n
CS(=O)(=O)c1cccc(C(=O)Nc2cccc(-c3nc4ccccc4[nH]3)c2)c1	n	n	n	n	x	x
O=C(CCN1CCN(C(=O)c2ccco2)CC1)Nc1ccc(F)cc1	n	n	n	n	n	n
CCOc1cccc(NC(=O)c2ccc(S(=O)(=O)N(C)C)cc2)c1	n	n	n	n	n	n
SMILES	GPR7 antagonist	OX1R antag-1	OX1R antag-2	CHO parental Ca	PGE2 EP2 inh	EP2 modulator
CC1(C)CCC2=C(O1)c1ccccc1C(=O)C2=O	x	x	x	x	41	n
COc1ccc(CC(=O)N(Cc2ccccc2)c2ccccc2)cc1S(=O)(=O)N1CCOCC1	n	58	n	n	x	x
CC(NC(=O)c1cc(COc2ccc3ncccc3c2)on1)c1ccc(F)cc1 (centres undefined)	n	n	42.5	50.6	n	n
CCN(C(=O)COC(=O)CNS(=O)(=O)c1ccc(SC)c([N+](=O)[O-])c1)C1CCCCC1	x	52.5	n	n	x	x
NC(=O)c1oc2ccccc2c1NC(=O)c1ccc([N+](=O)[O-])o1	n	48	n	n	x	x
COC(=O)[C@]1(CC(C)C)N[C@H](c2ccc(-c3ccccc3)cc2)[C@@H]2C(=O)N(C)C(=O)[C@@H]21	x	n	n	n	x	x
CCCc1c(-c2ccc(O)cc2)nn(-c2ccc(O)cc2)c1-c1ccc(O)cc1	x	n	n	n	100	n
CCn1cc(SCC(=O)N2CCc3ccccc32)c2ccccc21	n	36	n	32	n	n
COc1cc(CNn2c(C)n[nH]c2=S)cc(Cl)c1OCc1ccc(F)cc1	n	n	45	35	n	n
COc1ccc(NC(=O)Cn2nnc(C(=O)NCc3ccc(C)cc3)c2N)cc1Cl	n	n	n	n	x	x
Cc1c(C(=O)Nc2nonc2-c2ccc(F)cc2)oc2ccc(F)cc12	n	49.3	n	n	x	x
CC(C)(C)c1ccc(Cn2nnc3c(=O)[nH]c(C4CCN(C(=O)C5CCCCC5)CC4)nc32)cc1	x	x	x	x	n	71.5
O=C(COC(=O)c1cccc(C(F)(F)F)c1)NCc1ccccc1	n	n	n	49	n	n
Nc1[nH]c(=O)nc(Nc2ccccc2)c1N=O	x	55	n	n	x	x
COc1ccc(OC)c(CCNC(=O)c2cccc(NC(=O)C3=C(C)OCCS3)c2)c1	n	40.8	n	n	x	x
Nc1nc2nc3c(nc2c(=O)[nH]1)CN(c1ccc(C(=O)O)cc1)C3=O	x	x	x	x	n	n
Cn1c(N)c(C(=O)Nc2ccc3ccccc3c2)sc1=S	n	n	n	n	x	n
COc1cccc(NC(=O)C2CCCN(S(=O)(=O)c3cccc4nsnc34)C2)c1 (centres undefined)	n	85	n	n	n	n
Cc1c(C(=O)Nc2ccccn2)oc2c(Cl)cccc12	x	34.4	n	n	x	x
Cc1cc(/C=C2/SC(=S)N(c3cccc(C(F)(F)F)c3)C2=O)c(C)n1-c1cccnc1	n	n	n	50	n	x
CCCN(CC(=O)Nc1ccc(NC(C)=O)cc1)CC(=O)Nc1ccc(F)c(F)c1F	n	n	n	n	x	x
Cc1ccc2[nH]c(=O)c(CN(C(=O)c3cccc([N+](=O)[O-])c3)C(C)C)cc2c1	n	51	n	n	n	n
CC(NC(=O)CSc1nnc(-c2cc3cc(Cl)ccc3o2)n1C)c1ccccc1 (centres undefined)	n	54.4	n	n	n	n
O=C(CN1CCCC(O)C1)N1c2ccccc2Sc2ccc(C(F)(F)F)cc21 (centres undefined)	n	n	n	n	n	n
Cc1nc2ccccc2c2oc(C(=O)Nc3ccc(C(C)C)cc3)cc12	n	66	n	n	n	n
Cc1cc(OCC(=O)N(C)Cc2ccccc2)cc(C)c1Cl	n	n	n	n	x	x
CCOC(=O)CC1C(=O)NCCN1c1nc2ccc(C)cn2c(=O)c1/C=C1\SC(=S)N(CC(C)C)C1=O (centres undefined)	n	n	49	27	n	n
Cc1cc(NS(=O)(=O)c2ccc(NC(=S)NC(=O)/C=C/c3ccccc3)cc2)no1	n	n	n	n	n	n

Assay outcomes as filed in PubChem.
